14 compounds from PubChem BioAssay can be followed below.

Calls of active or inactive are those of the source.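 The calls were made as follows, unless noted: active = viability at or below 30% in both replicate assays; inconclusive = viability at or below 30% in just one of the two assays; inactive = the rest.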

The nature of assay [1]: Her2 expression decrease, cell viability multiplex – SKBR3 breast tumor cells, AlphaScreen, ATP viability, primary screen (AID 461;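 active = Her2 level under about 52% in both replicate screens, with viability over 70% of control, limit read from the data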;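 as to Her2 level: lower value means less Her2 protein in the cells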;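 as to viability: percent of carrier control wells set as 100% viability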). As to conditions: SKBR3 Her2 protein level, 18-24 h, measured here: SKBR3 viability, ATP luminescence, at 10 µM. A general note: In Alpha technology, singlet oxygen from a donor bead excites a nearby acceptor bead.
Assay [2] addresses Receptor tyrosine-protein kinase erbB-2 (Homo sapiens) (UniProt P04626). The assay is described as above. As to conditions: 18-24 h, at 10 µM, stronger effect = lower value.
The nature of assay [3]: reduced viability of SK-BR-3 breast cancer cells – cell-based, 24 h, human, pilot screen (AID 572;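 active = viability at or below 10% of carrier control in both of two separate runs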;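 also: compound exposure lasted between 18 and 24 h rather than exactly 24 h; 100% = carrier-treated control wells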). The conditions noted are these: SK-BR-3 viability, CellTiter-Glo luminescence, at 10 µM, stronger effect = lower value.
A short description of assay [4]: HUVEC growth inhibition – cell-based, human, primary screen (AID 575).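 Also: 100% = median of untreated cell wells with 0.1% DMSO on each plate.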 As to conditions: HUVEC proliferation, CellTiter-Glo luminescence, 72 h; at 10 µM; stronger effect = lower value. The gist of the method:
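Test system – primary HUVEC, no more than 12 passages · Dosing – one dose, 10 µM final, 0.1% DMSO · Times – 72 h treatment at 37 °C · Measured by – ATP-based CellTiter-Glo luminescent read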
In general terms: In ATP-based viability assays light output follows the ATP content of the culture.

Assay [5] is described as follows: H69AR cell proliferation blockers – human, duplicate replicates, primary screen (AID 580;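 active = viability at or under a set limit in both replicates, limit being median viability minus 3 SD, cut at about 48% in these data, passing the limit was not always enough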;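 also: 100% = mean luminescence of untreated wells and 0% = no signal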). The conditions noted are these: H69AR lung tumor cells viability, ATP luminescence, 72 h; at 10 µM; stronger effect = lower value.
Assay [6] is described as follows: MRP1 drug-resistance reversers in H69AR cells – cell-based, doxorubicin co-treatment, pilot screen (AID 601;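 active = viability loss from added drug above about 55%, and viability with drug at most 40%, in both replicates, limit read from the data, passing the limit was not always enough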). As to conditions: CellTiter-Glo, 72 h, at 10 µM; for differential viability (reversal): stronger effect = higher value.
Assay [7] is described as follows: yeast transport mutant growth inhibition pilot in 384-well plates, post-Golgi transport modulator project (AID 636; in the data active = inhibition above about 31%). The conditions noted are these: absorbance 615 nm, about 18 h, stronger effect = higher value.
Assay [8] can be described thus: growth suppression of yeast trafficking mutant, preliminary HTS, modulators of trafficking downstream of Golgi apparatus project, 1536-format plate, OD 615 nm (AID 637; in the data active = inhibition above about 30%). The conditions noted are these: yeast transport mutant growth, absorbance 615 nm, 18 h; stronger effect = higher value.
[9] abbreviates: H69AR cells + 2 uM doxorubicin, measured here: viability with 2 uM doxorubicin, stronger effect = lower value.
The mark [10] stands for this setting: H69AR cells, compound alone cytotoxicity.

Chain of Receptor tyrosine-protein kinase erbB-2 (Homo sapiens) (P04626 whole entry, looked up): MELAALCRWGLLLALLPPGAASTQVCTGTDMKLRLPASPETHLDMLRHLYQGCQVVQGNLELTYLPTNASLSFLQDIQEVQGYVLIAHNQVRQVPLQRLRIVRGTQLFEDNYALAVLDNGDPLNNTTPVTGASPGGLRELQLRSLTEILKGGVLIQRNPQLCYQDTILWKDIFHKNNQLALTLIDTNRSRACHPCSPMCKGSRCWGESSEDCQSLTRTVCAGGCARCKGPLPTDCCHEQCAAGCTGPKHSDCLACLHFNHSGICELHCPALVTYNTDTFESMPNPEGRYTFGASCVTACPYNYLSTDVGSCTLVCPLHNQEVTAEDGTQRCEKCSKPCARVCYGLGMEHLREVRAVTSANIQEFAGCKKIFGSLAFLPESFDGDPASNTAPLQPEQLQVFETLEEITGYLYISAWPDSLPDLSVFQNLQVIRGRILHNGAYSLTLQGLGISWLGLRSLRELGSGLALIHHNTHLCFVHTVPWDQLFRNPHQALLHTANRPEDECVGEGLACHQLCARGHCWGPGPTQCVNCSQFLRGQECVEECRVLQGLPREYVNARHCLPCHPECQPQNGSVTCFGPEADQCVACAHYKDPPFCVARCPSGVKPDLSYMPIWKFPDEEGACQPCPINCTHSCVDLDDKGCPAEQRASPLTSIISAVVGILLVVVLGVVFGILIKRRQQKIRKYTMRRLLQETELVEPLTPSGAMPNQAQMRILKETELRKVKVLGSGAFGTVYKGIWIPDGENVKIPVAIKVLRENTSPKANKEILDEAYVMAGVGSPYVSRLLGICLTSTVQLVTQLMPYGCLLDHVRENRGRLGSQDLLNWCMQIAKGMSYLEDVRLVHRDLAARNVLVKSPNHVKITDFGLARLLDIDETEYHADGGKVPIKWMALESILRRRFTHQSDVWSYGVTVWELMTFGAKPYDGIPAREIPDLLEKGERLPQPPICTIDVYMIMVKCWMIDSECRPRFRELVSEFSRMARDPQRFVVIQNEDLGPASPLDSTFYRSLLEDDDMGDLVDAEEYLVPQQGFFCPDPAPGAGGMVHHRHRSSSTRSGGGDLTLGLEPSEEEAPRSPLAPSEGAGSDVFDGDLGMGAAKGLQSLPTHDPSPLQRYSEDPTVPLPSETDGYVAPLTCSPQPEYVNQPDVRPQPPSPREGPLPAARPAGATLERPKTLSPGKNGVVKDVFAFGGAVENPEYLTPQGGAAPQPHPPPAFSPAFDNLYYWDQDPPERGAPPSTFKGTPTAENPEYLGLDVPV

The term viability denotes a read-out of living cells in per cent, often relative to untreated cells. As usually defined, the inhibition is the drop in the measured response relative to a control, in per cent. Regarding `CC(=O)O[C@H]1CSC[C@H]1NC(=O)c1ccccc1`, the viability is 98.5% in assay [1]; 98.5% (inactive) in assay [3]; 101% (inactive) in assay [4]; 99.8% (inactive) in assay [5]; 88.8% in assay [6] (setting [9]); 99.8% in assay [6] (setting [10]). In addition, the Her2 level in assay [2] was 97% (inactive). The differential viability (reversal) in assay [6] (H69AR cells + 2 uM doxorubicin) was 11% (inactive). Further, the figures for the inhibition in assay [7] and in assay [8] were -2.13% (inactive) and -1.77% (inactive), respectively.

Regarding `CCN(C(=O)Cc1c(C(=O)O)[nH]c2ccccc12)c1cc(OC)ccc1OC`, the viability was 112% in assay [1]; 112% (inactive) in assay [3]; 94.1% (inactive) in assay [4]; 92.7% (inactive) in assay [5]; 95.3% in assay [6] (setting [9]); 92.7% in assay [6] (setting [10]). In addition, in assay [2], the Her2 level was 84% (inactive). The differential viability (reversal) in assay [6] (H69AR cells + 2 uM doxorubicin) is -2.61% (inactive). Besides, the values for the inhibition in assay [7] and in assay [8] were -6.62% (inactive) and 4.5% (inactive), respectively.

`CCOC(=O)c1cc(C)sc1N1C(=O)C2C3C=CC(C3)C2C1=O` (stereo not given): the viability was 132% in assay [1]; 132% (inactive) in assay [3]; 109% (inactive) in assay [4]; 98.7% (inactive) in assay [5]; 92.8% in assay [6] (setting [9]); 98.7% in assay [6] (setting [10]). In assay [2], the Her2 level was 94.5% (inactive). In addition, the differential viability (reversal) in assay [6] (H69AR cells + 2 uM doxorubicin) is 5.84% (inactive). Further, the results for the inhibition in assay [7] and in assay [8] were -7.67% (inactive) and -0.95% (inactive), respectively.

Regarding `c1ccc(CCn2nnnc2C(c2cccs2)N2CCOCC2)cc1` (stereo not given), the viability in assay [1] is 102%; in assay [3] it was 102% (inactive); in assay [4], 99.2% (inactive); in assay [5] it was 107% (inactive); in assay [6] (setting [9]) it was 94%; in assay [6] (setting [10]) it was 107%. In addition, in assay [2], the Her2 level was 77.5% (inactive). The differential viability (reversal) in assay [6] (H69AR cells + 2 uM doxorubicin) was 12.8% (inactive). For the same compound, the figures for the inhibition in assay [7] and in assay [8] were -5.62% (inactive) and -1.59% (inactive), respectively.

Take `Cc1ccc2cc3cc(C(=O)NCCN4CCOCC4)oc3nc2c1`: the viability in assay [1] was 99%; in assay [3], 99% (inactive); in assay [4] it was 86% (inactive); in assay [5], 96.6% (inactive); in assay [6] (setting [9]) it was 86.6%; in assay [6] (setting [10]) it was 96.6%. In addition, the Her2 level in assay [2] was 79.5% (inactive). Besides, the differential viability (reversal) in assay [6] (H69AR cells + 2 uM doxorubicin) was 9.98% (inactive). For the same compound, the inhibition was -5.13% (inactive) in assay [7] and 8.67% (inactive) in assay [8].

For the compound `Cc1ccc(-n2c(Cc3cccn3C)nnc2SCC(=O)NCc2ccc3c(c2)OCO3)cc1`, the viability in assay [1] was 97.5%; in assay [3], 97.5% (inactive); in assay [4] it was 88.2% (inactive); in assay [5], 85.8% (inactive); in assay [6] (setting [9]) it was 80.7%; in assay [6] (setting [10]) it was 85.8%. The Her2 level in assay [2] is 89% (inactive). The differential viability (reversal) in assay [6] (H69AR cells + 2 uM doxorubicin) was 5.04% (inactive). The inhibition in assay [7] was -5.07% (inactive); in assay [8] it was -4.59% (inactive).

On to `CCCc1nc(N2CCOCC2)c(C#N)c2c1CCCC2`, for which the viability is 81% in assay [1]; 81% (inactive) in assay [3]; 81.5% (inactive) in assay [4]; 91.4% (inactive) in assay [5]; 91.5% in assay [6] (setting [9]); 91.4% in assay [6] (setting [10]). Besides, the Her2 level in assay [2] was 86.5% (inactive). The differential viability (reversal) in assay [6] (H69AR cells + 2 uM doxorubicin) is -0.135% (inactive). The inhibition in assay [7] is -0.13% (inactive); in assay [8] it was 6.77% (inactive).

`CCN(CC)S(=O)(=O)N1CCC(C(=O)NC2CCCc3ccccc32)CC1` (stereo not given): the viability in assay [1] was 78%; in assay [3], 78% (inactive); in assay [4], 108% (inactive); in assay [5], 90.5% (inactive); in assay [6] (setting [9]), 86.2%; in assay [6] (setting [10]), 90.5%. Further, the Her2 level in assay [2] is 118% (inactive). Moreover, in assay [6] (H69AR cells + 2 uM doxorubicin), the differential viability (reversal) was 4.3% (inactive). For the same compound, the inhibition in assay [7] was 5.45% (inactive); in assay [8], -4.26% (inactive).

Take `COc1ccc(OC)c(NC(=O)CCN2CCN(c3ccccc3F)CC2)c1`: the viability in assay [1] was 94.5%; in assay [3] it was 94.5% (inactive); in assay [4], 90.8% (inactive); in assay [5], 97.8% (inactive); in assay [6] (setting [9]), 84.7%; in assay [6] (setting [10]), 97.8%. Further, in assay [2], the Her2 level was 106% (inactive). The differential viability (reversal) in assay [6] (H69AR cells + 2 uM doxorubicin) was 13.1% (inactive). In addition, the inhibition in assay [7] was -4.93% (inactive); in assay [8], -8.39% (inactive).

For the compound `O=C(CNC1CCCCCC1)Nc1ccc(S(=O)(=O)NC2CC2)cc1`, the viability in assay [1] is 100%; in assay [3], 100% (inactive); in assay [4], 64.8% (inactive); in assay [5], 93.7% (inactive); in assay [6] (setting [9]) it was 87.9%; in assay [6] (setting [10]) it was 93.7%. The Her2 level in assay [2] was 87% (inactive). Also, the differential viability (reversal) in assay [6] (H69AR cells + 2 uM doxorubicin) was 5.79% (inactive). Also, the inhibition in assay [7] was -4.53% (inactive); in assay [8], -0.48% (inactive).

On to `CN1CCN(C(=O)CCC(=O)c2ccc(F)cc2)CC1`, for which the viability is 114% in assay [1]; 114% (inactive) in assay [3]; 96.4% (inactive) in assay [4]; 94.8% (inactive) in assay [5]; 87.2% in assay [6] (setting [9]); 94.8% in assay [6] (setting [10]). Moreover, in assay [2], the Her2 level is 79.5% (inactive). Further, the differential viability (reversal) in assay [6] (H69AR cells + 2 uM doxorubicin) is 7.6% (inactive). Moreover, the inhibition was -8.53% (inactive) in assay [7] and -3.77% (inactive) in assay [8].

Regarding `COc1ccc(CNC(=O)c2cc3c(=O)n4ccccc4nc3n(Cc3ccco3)c2=N)cc1`, the viability was 114% in assay [1]; 114% (inactive) in assay [3]; 105% (inactive) in assay [4]; 110% (inactive) in assay [5]; 76.9% in assay [6] (setting [9]); 110% in assay [6] (setting [10]). Moreover, the Her2 level in assay [2] is 97.5% (inactive). The differential viability (reversal) in assay [6] (H69AR cells + 2 uM doxorubicin) is 33% (inactive). Further, the inhibition in assay [7] was -0.39% (inactive); in assay [8], -5.08% (inactive).

Turning to `CCCCCc1c(C)nc(N2CCc3ccccc32)[nH]c1=O`, the viability in assay [1] is 92.5%; in assay [3], 92.5% (inactive); in assay [4] it was 57.4% (inactive); in assay [5], 94.6% (inactive); in assay [6] (setting [9]), 95.2%; in assay [6] (setting [10]), 94.6%. The Her2 level in assay [2] was 90% (inactive). In assay [6] (H69AR cells + 2 uM doxorubicin), the differential viability (reversal) is -0.605% (inactive). The inhibition in assay [7] is -0.68% (inactive); in assay [8], 3.17% (inactive).

For `CCOc1cc(-c2nc(-c3ccc(C)nc3OCC)no2)cc(OCC)c1OCC`, the viability in assay [1] is 91.5%; in assay [3] it was 91.5% (inactive); in assay [4], 82.2% (inactive); in assay [5] it was 94.8% (inactive); in assay [6] (setting [9]), 98%; in assay [6] (setting [10]), 94.8%. In addition, in assay [2], the Her2 level is 108% (inactive). Besides, in assay [6] (H69AR cells + 2 uM doxorubicin), the differential viability (reversal) is -3.25% (inactive). In addition, the inhibition is 2% (inactive) in assay [7] and 3.44% (inactive) in assay [8].
